Experimental data: ChEMBL document CHEMBL4428080, “Discovery and Pharmacological Characterization of Novel Quinazoline-Based PI3K Delta-Selective Inhibitors” (ACS Med Chem Lett, 2016)
Converted amounts (≈) assume the structure as drawn.

Assays:
[1] = Equilibrium solubility of the compound at pH 6.8 by high-throughput assay; type: physicochemical; conditions: buffer
Outline: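 High-throughput equilibrium solubility determination at pH 6.8, reported in mM.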

[2] = Octanol/water partition coefficient, log P of the compound by high-throughput assay; type: physicochemical
[3] = Tmax in Lewis rat blood at 30 mg/kg, po administered as single dose by LC-MS analysis; type: ADME, organism-based; conditions: whole blood
Outline: (§1)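 Lewis rats received a single oral dose of 30 mg/kg. Blood was collected at various time points and drug levels were determined.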

[4] = Oral bioavailability in Beagle dog at 0.3 mg/kg by HPLC method; type: ADME, organism-based, Canis lupus familiaris; conditions: in vivo
Outline: (§2)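 Oral PK in Sprague Dawley rats at 3 or 30 mg/kg and in dogs at 0.3 mg/kg. Dose-normalized parameters are scaled to 1 mg·kg^-1.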

[5] = Dose normalized Cmax in Sprague-Dawley rat at 30 mg/kg, po by HPLC method; type: ADME, organism-based; conditions: in vivo; outline: as §2
[6] = Tmax in Sprague-Dawley rat at 30 mg/kg, po by HPLC method; type: ADME, organism-based; conditions: in vivo; outline: as §2
[7] = Oral bioavailability in Sprague-Dawley rat at 3 mg/kg by HPLC method; type: ADME, organism-based; conditions: in vivo; outline: as §2
[8] = Oral bioavailability in Sprague-Dawley rat at 30 mg/kg by HPLC method; type: ADME, organism-based; conditions: in vivo; outline: as §2
[9] = Dose normalized AUC in Sprague-Dawley rat at 30 mg/kg, po by HPLC method; type: ADME, organism-based; conditions: in vivo; outline: as §2
[10] = Dose normalized Cmax in Beagle dog at 0.3 mg/kg, po by HPLC method; type: ADME, organism-based, Canis lupus familiaris; conditions: in vivo; outline: as §2
[11] = Dose normalized AUC in Beagle dog at 0.1 mg/kg, iv by HPLC method; type: ADME, organism-based, Canis lupus familiaris; conditions: in vivo
[12] = Dose normalized Cmax in Sprague-Dawley rat at 3 mg/kg, po by HPLC method; type: ADME, organism-based; conditions: in vivo; outline: as §2
[13] = Tmax in Beagle dog at 0.3 mg/kg, po by HPLC method; type: ADME, organism-based, Canis lupus familiaris; conditions: in vivo; outline: as §2
[14] = Dose normalized AUC in Sprague-Dawley rat at 1 mg/kg, iv by HPLC method; type: ADME, organism-based; conditions: in vivo
[15] = Volume of distribution at steady state in Beagle dog at 0.1 mg/kg, iv by HPLC method; type: ADME, organism-based, Canis lupus familiaris; conditions: in vivo, read-out: Vdss
[16] = Dose normalized AUC in Sprague-Dawley rat at 3 mg/kg, po by HPLC method; type: ADME, organism-based; conditions: in vivo
[17] = Dose normalized AUC in Beagle dog at 0.3 mg/kg, po by HPLC method; type: ADME, organism-based, Canis lupus familiaris; conditions: in vivo; outline: as §2
[18] = Tmax in Sprague-Dawley rat at 3 mg/kg, po by HPLC method; type: ADME, organism-based; conditions: in vivo; outline: as §2
[19] = Volume of distribution at steady state in Sprague-Dawley rat at 1 mg/kg, iv by HPLC method; type: ADME, organism-based; conditions: in vivo, read-out: Vdss
[20] = Drug uptake in Lewis rat blood at 30 mg/kg, po administered as single dose by LC-MS analysis; type: ADME, organism-based; conditions: in vivo, read-out: Drug uptake; outline: as §1

Structure (SMILES)	solubility thermodynamic [1] [µM]	logP [2]	further results
COc1ncc(-c2ccc3ncnc(-c4cccc(C(=O)N5CCN(C(C)=O)CC5)c4)c3c2)cc1C(F)(F)F	380 (≈ 203 µg/mL)	3.1	–
COc1ccc(-c2ccc3ncnc(-c4cncc(C(=O)N5CCN(C)CC5)c4)c3c2)cn1	> 1000	1.9	–
COc1ncc(-c2ccc3ncnc(-c4cccc(C(=O)N5CCN(C(C)=O)CC5)c4)c3c2)cc1C#N	210 (≈ 103 µg/mL)	2.8	Tmax [3]: 2 h; bioavailability [4]: 42%; Cmax/dose [5]: 20 nM; Tmax [6]: 5.3 h; bioavailability [7]: 22%; bioavailability [8]: 10%; AUC/dose [9]: 237 nM·h; Cmax/dose [10]: 440 nM; AUC/dose [11]: 2798 nM·h; Cmax/dose [12]: 48 nM; Tmax [13]: 0.8 h; AUC/dose [14]: 2315 nM·h; Vd [15]: 1 L/kg; AUC/dose [16]: 500 nM·h; AUC/dose [17]: 1188 nM·h; Tmax [18]: 3.5 h; Vd [19]: 2 L/kg; concentration [20]: 5000 nM
COc1ccc(-c2ccc3ncnc(N4CCC[C@H](C(=O)N5CCN(C)CC5)C4)c3c2)cn1	> 1000	–	–
COc1ccc(-c2ccc3ncnc(-c4cccc(C(=O)N5CCN(C(C)=O)CC5)c4)c3c2)cc1OC	800 (≈ 397 µg/mL)	1.9	–

Continued, in another order:

solubility thermodynamic [1] [µM]	logP [2]	Structure (SMILES)	further results
420 (≈ 195 µg/mL)	1.9	COc1ncc(-c2ccc3ncnc(-c4cccc(C(=O)N5CCN(C)CC5)c4)c3c2)cc1C#N	–
850 (≈ 398 µg/mL)	2.8	COc1ccc(-c2ccc3ncnc(-c4cccc(C(=O)N5CCN(C)CC5)c4)c3c2)cc1OC	–
610 (≈ 297 µg/mL)	2.8	CC(=O)N1CCN(C(=O)c2cccc(-c3ncnc4ccc(-c5cnc6ccccc6c5)cc34)c2)CC1	–
850 (≈ 431 µg/mL)	3.9	COc1ncc(-c2ccc3ncnc(-c4cccc(C(=O)N5CCN(C)CC5)c4)c3c2)cc1C(F)(F)F	–
> 1000	2.2	COc1ccc(-c2ccc3ncnc(-c4cccc(C(=O)N5CCN(C)CC5)c4)c3c2)cn1	–
> 1000	2.7	COc1ccc(-c2ccc3ncnc(-c4cccc(C(=O)N5CCN(C(C)=O)CC5)c4)c3c2)cn1	–
> 1000	3.1	CN1CCN(C(=O)c2cccc(-c3ncnc4ccc(-c5cnc6ccccc6c5)cc34)c2)CC1	–
